PMI act satM6P – human PMI activators, high substrate, primary screen, biochemical, fluorescence intensity, near-saturating mannose 6-phosphate; Mannose-6-phosphate isomerase (Homo sapiens), P34949; coupled PMI enzyme assay, resazurin fluorescence, 20 min; hits give high values; 1 = untreated enzyme, 0 = substrate-free blank; activation factor at 20 µM; 0.34% of 190,000 active; AID 1216, 2008;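 active means activation factor of 2 or more at 20 µM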
Target sequence (P34949 whole entry, looked up): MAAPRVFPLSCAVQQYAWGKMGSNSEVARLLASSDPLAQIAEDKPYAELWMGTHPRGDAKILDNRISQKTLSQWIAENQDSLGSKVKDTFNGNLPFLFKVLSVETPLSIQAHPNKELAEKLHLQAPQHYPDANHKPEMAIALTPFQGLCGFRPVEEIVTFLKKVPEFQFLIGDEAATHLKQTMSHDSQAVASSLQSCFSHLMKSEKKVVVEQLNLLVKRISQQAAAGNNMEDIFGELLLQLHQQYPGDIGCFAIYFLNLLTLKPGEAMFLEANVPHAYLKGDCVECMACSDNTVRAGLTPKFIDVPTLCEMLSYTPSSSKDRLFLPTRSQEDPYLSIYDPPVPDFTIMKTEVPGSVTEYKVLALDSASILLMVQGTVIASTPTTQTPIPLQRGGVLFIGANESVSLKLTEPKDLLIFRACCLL
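Material: human phosphomannose isomerase with PGI, G6PDH, diaphorase coupling enzymes / Reagent: Man-6-P substrate 1.0 mM / Dosing: single compound dose of 20 µM, 1% DMSO final / Incubation: enzyme reaction with compound 20 min at room temperature / Signal: resorufin fluorescence (Ex 544/Em 590 nm) from resazurin via diaphorase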
Diaph act CS – compounds boosting diaphorase resazurin reduction – biochemical, uHTS, resorufin fluorescence, counter-screen for diaphorase-coupled primary assays, primary screen; Diaphorase/resazurin coupled assay, 16 min; hits give high values; 1 = vehicle wells, 0 = NADH-free wells; activation factor at 20 µM; 0.005% of 190,000 active; AID 1229, 2008;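 active means diaphorase activity raised at least twofold by the compound at 20 µM; inactive means activation factor below 2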
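System – purified diaphorase enzyme from Clostridium kluyveri · Input – enzyme 0.07 U/mL final · Also added – final NADH 0.114 mM, resazurin 0.1 mM · Measured by – fluorescence of resorufin, 544 nm excitation, 590 nm emission · Timing – 16 min enzyme reaction, ambient temperature · Measure – resorufin increase flagging diaphorase activators or reducers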
PMI activator – activators of human PMI, primary screen, biochemical, fluorescence intensity, near-Km mannose 6-phosphate; purified human PMI, coupled resazurin fluorescence, 20 min; hits give high values; 1 = vehicle control, 0 substrate-free wells; activation factor at 20 µM; 0.005% of 190,000 active; AID 1214, 2008;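 active means activation factor of 2 or more at 20 µM, relative to plate controls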
Diaphorase inh – diaphorase inhibitors and chemical oxidizers, primary screen, counter-screen for diaphorase-coupled primary assays, biochemical, uHTS, resorufin fluorescence; diaphorase resazurin-to-resorufin fluorescence, NADH, 16 min; bacterial (C. kluyveri) enzyme, not human; inhibition, % at 20 µM; 0.69% of 190,000 active;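 active means primary screen inhibition at 20 µM above a set limit, cut at about 50% in these data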;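 further: plate controls were DMSO with full reaction for no effect and wells lacking NADH for full effect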
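Test system: diaphorase enzyme from Clostridium kluyveri; amount: diaphorase at 0.14 U/mL in enzyme working solution; detection: fluorescence of resorufin formed from resazurin, Ex 544/Em 590 nm; times: reaction incubation of 16 min at room temperature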
G6PDH CS – L. mesenteroides G6PDH inhibitors, counter-screen for G6PDH-coupled screening assays, biochemical, Leuconostoc mesenteroides enzyme; glucose-6-phosphate dehydrogenase [Leuconostoc mesenteroides]; Purified L. mesenteroides G6PDH, diaphorase/resazurin coupled fluorescence, 45 min; inhibition, % at 5 µM; 0.12% of 200,000 active; AID 1020, 2008; in the data active means inhibition above about 50%
* hit, by the source's call. The list is not random: actives were taken first. Their share in the collection is about 1.1%.

SMILES | PMI act satM6P | Diaph act CS | PMI activator | Diaphorase inh | G6PDH CS
O=C(Nc1ccccc1)C1=C[C@@H](C2CC2)C[C@@H](OCCCCO)O1 | 0.8 | 0.8 | 0.9 | 25 | 8
Cc1c(Cl)cccc1NS(=O)(=O)c1ccc2c(c1)C1C=CCC1C(c1ccc(C(=O)O)cc1)N2 (stereo not drawn) | 1.4 | 0.4 | 1.5 | 59* | 19
CCOC(=O)C1CCN(Cc2ccccc2C(F)(F)F)CC1 | 1.1 | 0.8 | 1 | 15 | 16
CC(=O)Oc1c(C)cc(O)c2ccccc12 | 0.8 | 0.7 | 0.7 | 33 | 51*
O=[N+]([O-])c1cccc(Nc2nc(Cl)nc(Cl)n2)c1 | 1.7 | 1.1 | 1.7 | -8 | 3
Cc1ccc(C(=O)NC(=S)N2CCN(C(=O)OC(C)(C)C)CC2)cc1Br | 1 | 0.9 | 0.9 | 8 | 4
C/C(=N\Nc1nc(-c2ccc(C)cc2C)cs1)c1cc2ccccc2oc1=O | 1.1 | 0.9 | 0.9 | 8 | -7
C=C(C)CSc1nc2ccccc2[nH]1 | 1 | 0.9 | 1 | 5 | 4
O=C(c1ccccc1)c1coc2c1C(=O)c1ccccc1C2=O | 0.7 | 1.2 | 1.4 | -16 | 53*
CCOC(=O)CSc1nnc(-c2cc(OC)c(OC)c(OC)c2)o1 | 1.1 | 1 | 1 | -4 | 6
CN1C=C/C(=C\c2cc[n+](C)c3ccccc23)c2ccccc21 | 0.4 | 0.4 | 0.4 | 55* | 60*
CC1=NN2C(=N)/C(=C\c3ccc(SCc4ccccc4)o3)C(=O)N=C2S1 | 0.6 | 0.9 | 0.5 | 9 | 0
Cc1noc(NS(=O)(=O)c2ccc(NC(=O)CSc3nnc4c(n3)[nH]c3ccccc34)cc2)c1C | 0.9 | 0.4 | 0.9 | 65* | -2
Cc1nn(-c2ccccc2)c(C)c1/C=N/n1c(-c2ccc(Cl)cc2)n[nH]c1=S | 0.9 | 0.9 | 0.9 | 7 | -26
COc1cccc2c(=S)c(CCC(C)=O)c(C)[nH]c12 | 2.1* | 1 | 1.6 | 1 | 2
O=C(N/N=C/c1oc(O)c2ccccc12)c1ccccc1 | 2.4* | 1 | 1.8 | -2 | 0
O/C(=C\c1nc2ccccc2nc1/C=C(\O)c1ccccc1)c1ccccc1 | 0.8 | 0.8 | 1.3 | 23 | 51*
Cc1nc2ccc(NC(=S)NCc3ccccc3)cc2nc1C | 0.6 | 0.8 | 1.3 | 21 | 9
CN/N=C(\Cc1nc2ccccc2[nH]1)c1ccc([N+](=O)[O-])cc1 | 0.9 | 0.9 | 1.1 | 10 | 4
CCc1ccc2[nH]c(=O)c(C(c3nnnn3CC3CCCO3)N3CCCc4ccccc43)cc2c1 (stereo not drawn) | 0.9 | 0.3 | 0.5 | 68* | 19
COc1cc(CN2CCN(c3ccccc3F)CC2)cc(OC)c1O | 0.8 | 0.6 | 0.7 | 40 | 54*
Cc1cc2cc(CNC(=O)c3ccc4c(c3)OCO4)ccc2[nH]1 | 0.8 | 0.8 | 0.9 | 15 | 6
CCN(C(=O)[C@@H]1CCCN1C(=O)c1cccs1)c1nc2cc(Cl)ccc2s1 | 0.9 | 0.7 | 0.8 | 26 | -4
COC(=O)C1CC(O)CN1C(=O)NC1CCCCC1 (stereo not drawn) | 2.4* | 0.9 | 1.6 | 9 | 22
Cc1cccc2cc(C(c3nnnn3CC3CCCO3)N3CCCC4(CCCCC4)C3)c(=O)[nH]c12 (stereo not drawn) | 0.9 | 0.7 | 1 | 31 | 6
SMILES | PMI act satM6P | Diaph act CS | PMI activator | Diaphorase inh | G6PDH CS
CCOC(=O)c1oc2cccc(OCC(O)CNC(C)C)c2c1C (stereo not drawn) | 1.1 | 1 | 0.9 | -4 | 8
O=C(CSc1nnc(Cc2cc(=O)[nH]c(=O)[nH]2)n1-c1ccccc1)N1CCCCC1 | 1 | 0.9 | 1.1 | 12 | 1
Cc1cccc(NC(=O)CN2C(=O)S/C(=C\c3ccc(-c4cccc(C(=O)O)c4C)o3)C2=O)c1 | 0.8 | 0.8 | 1 | 22 | 3
COc1ccc(/C(C)=N/Nc2ccc(F)cc2F)c(O)c1 | 2.5* | 0.8 | 1.7 | 16 | 1
Cc1ccc(NC(=O)c2ccc(Cn3cc([N+](=O)[O-])cn3)cc2)c(C)c1 | 1 | 0.9 | 0.9 | 9 | -3
CC(=O)c1c(N2CCCC2)nc(=S)n(-c2ccccc2)c1C | 1.1 | 0.5 | 1.1 | 54* | -5
CCn1cc2c(c1-c1cccc(C)c1)c(=O)n(C)c(=O)n2C | 2.1* | 0.7 | 1.5 | 27 | 4
CCOc1ccc(-n2c(=S)sc3c(=O)[nH]c(SCC(=O)C(C)(C)C)nc32)cc1 | 1.2 | 0.3 | 1.1 | 68* | 1
c1ccc(-c2cc(N3CCCCCC3)n[nH]2)cc1 | 0.3 | 0.4 | 0.3 | 59* | -6
CC(=O)NCCCNS(=O)(=O)c1ccc(C)cc1 | 1 | 0.3 | 0.9 | 67* | 0
CN1C(=O)CC(Nc2cccc3cccc(N)c23)C1=O (stereo not drawn) | 0.5 | 0.3 | 0.6 | 67* | 22
CC12CCC(C(=O)N(CSC(=S)N/N=C\c3ccccc3)C1=O)C2(C)C (stereo not drawn) | 0.9 | 0.4 | 0.9 | 58* | -2
CC(C)CC(COCc1ccc(Cl)cc1)N1CCN(C(=O)c2ccc(Cl)cc2Cl)CCC1=O (stereo not drawn) | 1 | 0.9 | 1 | 9 | 16
Cc1c(NC(=O)CC(=O)Nc2c(C)n(C)n(-c3ccccc3)c2=O)c(=O)n(-c2ccccc2)n1C | 0.9 | 0.9 | 0.9 | 10 | 10
CCOC(=O)C1=C(O)/C(=C/c2ccc(OCC(=O)O)c(OCC)c2)SC1=Nc1ccc(OC)cc1 | 1 | 0.5 | 1 | 47 | 11
CSc1nc2oc3c(c2c2nncn12)CC(C)(C)SC3 | 2.6* | 1 | 1.4 | -4 | 7
CCOC(=O)c1c2ccc(OCC(=O)N/N=C/c3ccc(Cl)cc3)cc2n2ccccc12 | 0.5 | 0.8 | 0.7 | 21 | 35
O=C(N/N=C/c1cc(Br)cc(Br)c1O)c1ccncc1 | 1.2 | 0.5 | 1 | 52* | -10
O=C(NNC(=S)NC(=O)c1cccnc1)c1ccccc1 | 0.9 | 0.8 | 0.8 | 24 | 8
O=C1CCCC2=C1C(c1cccs1)Nc1ccc3ncccc3c12 (stereo not drawn) | 0.8 | 1 | 0.9 | 3 | 3
N#Cc1c2ccc(OCC(N)=O)cc2n2ccccc12 | 0.3 | 0.3 | 0.3 | 70* | 44
Cc1cc(C(=O)CSc2n[nH]c(-c3ccccc3F)n2)c(C)n1Cc1cccs1 | 1 | 0.5 | 0.8 | 50* | 0
O=[N+]([O-])c1ccccc1/C=C/C=N/n1c(-c2ccccc2)n[nH]c1=S | 1.1 | 0.3 | 1.1 | 68* | 1
O=[N+]([O-])c1cc2oc3c(c2c(C=NCc2ccncc2)c1O)CCCC3 | 0.5 | 0.4 | 0.7 | 56* | 0
